# According to ChEMBL document CHEMBL4823286, “Synthesis and evaluation of novel 2,4-diaminopyrimidines bearing a sulfoxide moiety as anaplastic lymphoma kinase (ALK) inhibition agents” (Bioorg Med Chem Lett, 2021):
# Legend:
# BaF3 = assay: Antiproliferative activity against mouse BaF3 cells overexpressing ALK assessed as inhibition of cell proliferation measured by CCK8 assay; format: functional, cell-based
# How it was run: (§1)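 Cell proliferation inhibition; IC50 given as mean ± SD of three independent experiments.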
# NCI-H2228 = assay: Antiproliferative activity against human NCI-H2228 cells assessed as inhibition of cell proliferation measured by CCK8 assay; format: functional, cell-based; how it was run: as §1
Structure (SMILES),IC50 (BaF3),IC50 (NCI-H2228)
CC[S+]([O-])c1cc(F)ccc1Nc1nc(Nc2ccc(N(C)C3CCN(C)CC3)cc2OC)ncc1Cl (stereo not given),82 nM,1440 nM
Cc1cc(Nc2ncc(Cl)c(Nc3ccccc3S(=O)(=O)C(C)C)n2)c(OC(C)C)cc1C1CCNCC1 [CERITINIB],7.11 nM,22.1 nM
CCSc1ccccc1Nc1nc(Nc2ccc(N3CCN(C)CC3)cc2OC)ncc1Cl,78 nM,981 nM

# Further lines, results first:
IC50 (BaF3),IC50 (NCI-H2228),Structure (SMILES)
32.3 nM,82.9 nM,COc1cc(N2CCN(C)CC2)ccc1Nc1ncc(Cl)c(Nc2ccccc2[S+]([O-])C(C)C)n1 (stereo not given)
23.5 nM,51.5 nM,CC[S+]([O-])c1ccccc1Nc1nc(Nc2ccc(N3CCCN(C)CC3)cc2OC)ncc1Cl (stereo not given)
